# Measured values pooled from the literature.
# Lines come from different studies, so protocols differ.
# Effect on: cell growth or viability
Structure (SMILES),cell line,assay,setting,endpoint,result
CCCc1n(Cc2ccc3ccccc3n2)cc[n+]1Cc1ccc2ccccc2c1,HOP-92,SRB,,TGI,1120 nM
S=C([S][Au-][P+](CCCCCC[P+]([Au-][S]C(=S)n1cccn1)(c1ccccc1)c1ccccc1)(c1ccccc1)c1ccccc1)n1cccn1,UO-31,,,GI50,933 nM
COc1cc(-c2ccc(-c3ccc(C(=N)N)nc3)s2)cc(OC)c1OC,UO-31,,,GI50,1880 nM
Cc1ccc2cncc(N3CCc4c(cc(Cn5ccnc5)cc4-c4cn(C)nc4C(F)(F)F)C3=O)c2c1,K562,ATP luminescence,5 days,GI50,4900 nM
Cc1n(Cc2ccc3ccccc3n2)cc[n+]1Cc1ccc2ccccc2c1,HOP-62,SRB,,TGI,6660 nM
COc1ccc(-c2ccc(-c3ccc(C(=N)N)nc3)s2)cc1,SN12C,,,GI50,1830 nM
CC1(C)C(=O)NC2=C1C(=O)C(=O)c1ccccc12,CAL-27,,72 h,IC50,2880 nM
CC(C)C[C@H](NC(=O)[C@H](Cc1ccccc1)NC(=O)c1cnccn1)B(O)O,OVK18,ATP luminescence,,IC50,8.8 nM
CCc1n(Cc2ccc3ccccc3n2)cc[n+]1Cc1ccc2ccccc2n1,HOP-92,SRB,,TGI,521 nM
CC(C)(C=O)Cc1cc(C(C)(C)C)c(O)c(C(C)(C)C)c1,CAL-27,,72 h,IC50,> 20000 nM
CCc1n(Cc2ccc3ccccc3n2)cc[n+]1Cc1ccc2ccccc2c1,HOP-62,SRB,,TGI,7020 nM
COc1ccc(-c2ccc(-c3ccc(C(=N)N)nc3)s2)cc1Cl,UO-31,,,GI50,1550 nM
CC1(C)CCC(CN2CCN(c3ccc(C(=O)NS(=O)(=O)c4ccc(NCC5CCOCC5)c([N+](=O)[O-])c4)c(Oc4cnc5[nH]ccc5c4)c3)CC2)=C(c2ccc(Cl)cc2)C1,MDCK,,24 h,EC50,> 50000 nM
CCCCc1ccc2[nH]c(NC(=O)OC)nc2c1,CAL-27,,72 h,IC50,270 nM
c1ccc(-c2n(Cc3ccc4ccccc4c3)cc[n+]2Cc2ccc3ccccc3c2)cc1,HOP-92,SRB,,TGI,2280 nM
